In the RNAGym collection of RNA variant scans (doi:10.1038/s41586-018-0170-7):

B1: tRNA (parent)
chain: GUUCCGUUGGCGUAAUGGUAACGCGUCUCCCUCCUAAGGAGAAGACUGCGGGUUCGAGUCCCGUACGGAACG

Variants of: B1
Test: yeast fitness, log relative to wild type (ln ratio); higher = fitter; tRNA-Arg(CCU), competitive growth, 37 C, 1 M NaCl
In short: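 A combinatorial tRNA-Arg(CCU) variant library was carried on a HIS3 centromeric plasmid in BY4742 lacking the chromosomal gene, from two independent transformations. Pools grew 4 generations in SC-HIS at 30 °C, then ~6.5 generations (~26.5 h) in SC-HIS 1M NaCl at 37 °C, with three outputs per input. Variants were counted by 125 bp paired-end Illumina sequencing. Fitness is ln of each genotype's generations (OD-scaled log2 output/input frequency, inverse-variance weighted across replicates) over the wild-type's.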

Variant	yeast fitness (ln)
G1A U2G G6U C27U A43C C46U C66A	-0.25
U2C G6A A43C C46U C66U C71U	-0.0554
U2C G6U C27U A43C C66U A69G A70U C71U	-0.419
U2C A43C C66A	-0.0546
U2C A43C C66U	-0.0874
G1A U2G G6U A43C C46U C66A A69G A70G C71U	-0.378
G1A U2C G6U A43C C46U A70U C71U	-0.144
G1A A43C C46U C71U	-0.00436
G1A U2C A69G C71U	-0.17
A43C C46U C66U A69G A70G	-0.117
G1A C27U C46U C66A A70U C71U	-0.208
U2C G6A A43C A70G	-0.231
G6U C27U C66U A70U C71U	-0.36
G1A G6A A69G A70U	-0.166
G1A A43C C66A A70U	-0.129
U2C G6A C46U C66U A69G	-0.293
G6U A43C C46U C66A A70U	-0.113
G1A U2G A43C A69G A70G C71U	-0.202
G1A U2G G6A C27U A43C C46U A69G A70U C71U	-0.443
G1A A43C C46U A70U C71U	-0.116
G6U C66A C71U	-0.0261

Variant	yeast fitness (ln)
U2C G6U C27U A43C A69G A70U	-0.271
G1A U2C G6A A43C C46U A69G A70G	-0.191
U2G G6U A43C C66U A69G A70U	-0.379
G1A C27U A43C C66U A69G A70U	-0.325
G1A U2C G6U C27U C66U A70U	-0.176
G6U C66A A69G A70G C71U	-0.402
G1A U2C G6A C27U C46U C66U A69G A70U C71U	-0.327
G1A U2G G6A C27U A43C C46U C66A A70U	-0.219
G1A G6A C27U A43C C66U A70U	-0.304
U2G G6A C27U A43C C66U C71U	-0.373
U2C C27U A43C	-0.0586
G6U C46U C66U A69G	-0.376
U2G G6A C27U A43C C46U C66A A70G C71U	-0.19
G1A U2G G6A C27U	-0.0861
U2C G6A C27U C71U	-0.212
U2C C27U A43C C46U C66U A69G A70U	-0.259
G1A U2G A43C C46U A69G A70G C71U	-0.226
G1A U2G G6U C27U A43C C46U C66A A70G C71U	-0.369
U2C A69G C71U	-0.158
C46U A69G C71U	-0.00543
G1A U2G G6A A43C A69G A70G C71U	-0.29

Variant	yeast fitness (ln)
G1A C46U A69G A70U	-0.0206
G1A U2G G6A A43C C66U A69G A70U C71U	-0.396
U2C G6U C27U C66A A70U C71U	-0.26
U2G G6A C27U C46U C66U A69G	-0.215
G1A U2G G6U C27U A43C C46U C66U A70U C71U	-0.647
G1A G6U C46U C66A A70U	-0.0534
G1A U2G G6U C46U A69G C71U	-0.3
U2C G6A C27U A43C C46U C66U A70U C71U	-0.225
G1A G6A C27U A43C C46U C66A A70U C71U	-0.209
U2C G6A A43C C66U A70G C71U	-0.0302
G1A U2C G6U A43C C66U A69G A70G C71U	-0.344
U2C C66U	-0.207
G1A U2G G6A C66A A70U C71U	-0.119
G1A G6U A43C	-0.192
G1A U2C G6U A43C C46U C66U A70U	-0.167
G1A U2G C46U C66U A70G	-0.148
G1A U2G G6U C27U A43C C66U A69G A70G C71U	-0.491
G6U C27U C66U A70G C71U	-0.37
G6A C27U A43C C46U C66U	-0.0283
G1A C46U C66U A70U	-0.201
G1A G6U C27U A43C C46U C66U A70U C71U	-0.471

Variant	yeast fitness (ln)
G1A G6U A43C C46U C66A A70G C71U	-0.237
U2G C27U C46U C66A A69G C71U	-0.301
G1A U2C G6U C27U C46U C66A A70G C71U	-0.0279
U2C G6A A43C C66A A70U	-0.0851
G1A U2G G6A A70U C71U	-0.0851
A69G A70U C71U	-0.162
U2C C27U A43C C46U A70U C71U	-0.0649
G6U A43C C46U A69G A70U	-0.236
G1A U2G G6A C46U C66U C71U	-0.301
G6A A43C C46U A70G	-0.0876
U2C G6U A43C C66A A69G A70U C71U	-0.321
U2C G6U A43C A70G	-0.188
U2G C66A A70U	-0.157
C46U A70G C71U	-0.0663
A43C C66U A70G C71U	-0.156
G6U C27U C66A A69G A70G C71U	-0.329
G6U A43C C46U C66U C71U	-0.254
U2C G6U A43C C46U C66A A69G A70G	-0.0147
U2C G6U A43C C46U C66A A69G A70U	-0.162
G1A G6U C27U A43C C46U C66A A70U	-0.359
